Bioassay records: PubChem BioAssay, several laboratories
Shown are actives, neighbours in structure and some others; about 6.6% of the full set was active somewhere.
Jurkat tox 60K: cytotoxic compounds reducing Jurkat cell viability | Jurkat E6.1 viability, ATP luminescence, 48 h | inhibition, % at 4 µM | hit rate 1.2% among 56,000;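 active = inhibition above the mean inhibition of all tested compounds plus 3 SD, cut at about 28% in these data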
HUVEC prolif 384: human endothelial cell proliferation inhibition; HUVEC proliferation, CellTiter-Glo luminescence, 72 h; hits give low values; viability, % at 10 µM (by protocol); hit rate 1.1% among 86,000; AID 648;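 active = viability at or below 30%; inactive = viability above 30%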;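 note: 100% = median luminescence of DMSO-only cell control wells on each plate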
H69AR inhibit: blocks growth of human H69AR lung tumor cells | viability, % at 10 µM | H69AR lung tumor viability, ATP luminescence, 72 h; hits give low values | hit rate 6% among 85,000;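 active = viability at or below 40%; inactive = viability above 40%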;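 note: multidrug resistant small cell line overexpressing MRP-1 efflux transporter; 100% = mean luminescence of untreated control wells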
Lung fibro prol: blocks proliferation of human lung fibroblasts | LL 47 human lung fibroblast viability, ATP luminescence; hits give low values | hit rate 1.1% among 85,000 | viability, % at 10 µM;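 active = viability at or below 50% in the single dose screen; inactive = viability above 50%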;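 note: compound exposure lasted 72 h before the ATP readout; 100% = median luminescence of untreated cell-only wells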
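Assay system: human lung fibroblast line LL 47, low passage. Input: 1,150 fibroblasts seeded per well. Times: overnight cell rest, 72 h compound treatment at 37 °C. Evaluation: % viability of median cell-only signal. Technique: luminescent ATP detection, CellTiter-Glo. Control set: cell-only wells, no compound.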
* hit, by the source's call.

Cc1ccc2nc(N/N=C\c3ccc([N+](=O)[O-])o3)nc(-c3ccccc3)c2c1 was read as HUVEC prolif 384 51, H69AR inhibit 13* and Lung fibro prol 90.
For Cc1cc(C(=O)N2CCN(c3ccccc3)CC2)c(C)o1 the results were HUVEC prolif 384 99, H69AR inhibit 83 and Lung fibro prol 108.
CCCCn1nnnc1SCC(=O)N1CCOCC1 was read as HUVEC prolif 384 101, H69AR inhibit 92 and Lung fibro prol 107.
`Cc1c(C(=O)OCCOC(C)C)[nH]c2c1C(=O)CC(c1ccco1)C2` (centres undefined) gave Jurkat tox 60K 100*, HUVEC prolif 384 57, H69AR inhibit 42 and Lung fibro prol 64.
Screening CCc1c(C(=O)Nc2ccncc2)csc1C returned Jurkat tox 60K 26, HUVEC prolif 384 107, H69AR inhibit 86 and Lung fibro prol 96.
Screening N#CCc1nc2c3c4c(sc3ncn2n1)CCCC4 returned HUVEC prolif 384 16*, H69AR inhibit 93 and Lung fibro prol 95.
Screening Cc1cc(C)nc(-n2nc(C)c(C3(O)C(=O)Nc4ccccc43)c2N)n1 (centres undefined) returned HUVEC prolif 384 99, H69AR inhibit 80 and Lung fibro prol 94.
Screening FC(F)(F)c1cc(-c2ccco2)nc(NCc2ccccc2)n1 returned HUVEC prolif 384 100, H69AR inhibit 98 and Lung fibro prol 92.
Screening Cc1oc(-c2cccc(Cl)c2)nc1CN1CCCC(C(=O)NC(C)c2ccc3c(c2)OCCO3)C1 (centres undefined) returned Jurkat tox 60K 14, HUVEC prolif 384 56, H69AR inhibit 54 and Lung fibro prol 89.
O=c1c2cn[nH]c2nc(SCc2ccc3c(c2)OCCO3)n1-c1ccccc1 was read as HUVEC prolif 384 81, H69AR inhibit 49 and Lung fibro prol 89.
`Cc1ccc(C)c(NC(=O)CNS(=O)(=O)c2ccccc2)c1` gave Jurkat tox 60K 5, HUVEC prolif 384 91, H69AR inhibit 82 and Lung fibro prol 88.
`CC(C)(C)C(=O)N=C1SC2CS(=O)(=O)CC2N1c1ccc2c(c1)OCO2` (centres undefined) gave Jurkat tox 60K 5, HUVEC prolif 384 98, H69AR inhibit 97 and Lung fibro prol 98.
Cn1nc(-c2ccc(Cl)cc2)nc2c(=O)n(C)c(=O)nc1-2 was read as HUVEC prolif 384 3.6*, H69AR inhibit 0.7* and Lung fibro prol 32*.
`COc1cc(CC(=O)OCC(=O)c2ccc3c(c2)OCCO3)cc(OC)c1OC` gave HUVEC prolif 384 38, H69AR inhibit 33* and Lung fibro prol 53.
For COc1cc(NC(=O)CS(=O)(=O)c2ccccc2)cc(OC)c1OC the results were Jurkat tox 60K -8, HUVEC prolif 384 96, H69AR inhibit 98 and Lung fibro prol 98.
c1ccc(-c2cc(-c3nc(-c4cccnc4)no3)c3ccccc3n2)cc1 was read as Jurkat tox 60K 7, HUVEC prolif 384 83, H69AR inhibit 12* and Lung fibro prol 107.
CCOC(=O)c1[nH]c(=O)[nH]c1COC(=O)c1cc2ccccc2o1 was read as Jurkat tox 60K -2.
Cc1cc(C)n(-c2nnc3n2N=C(c2c[nH]c4ccccc24)CS3)n1 was read as Jurkat tox 60K 57*, HUVEC prolif 384 58, H69AR inhibit 17* and Lung fibro prol 55.
Screening O=c1[nH]c2ccccc2c2nc3ccccn3c12 returned Jurkat tox 60K 15, HUVEC prolif 384 89, H69AR inhibit 35* and Lung fibro prol 90.
`CCCCCOc1ccc(Br)cc1/C(C)=N/NC1=NCCN1` gave HUVEC prolif 384 6.4*, H69AR inhibit 2.3* and Lung fibro prol 93.
For Cc1cc(C)n(CCc2nc3c4ccccc4n(CC(=O)Nc4ccc(Cl)cc4F)c(=O)n3n2)n1 the results were Jurkat tox 60K 4, HUVEC prolif 384 57, H69AR inhibit 86 and Lung fibro prol 93.
Screening O=C1c2[nH]nc(-c3ccccc3O)c2C(c2ccccc2)N1Cc1ccco1 (centres undefined) returned Jurkat tox 60K 3, HUVEC prolif 384 91 and Lung fibro prol 91.
Screening Cc1ccc(S(=O)(=O)NCC(=O)OC(C)C(=O)Nc2ncc(Cl)cc2Cl)cc1 (centres undefined) returned HUVEC prolif 384 103, H69AR inhibit 85 and Lung fibro prol 109.
For COc1ccc(/C=N/n2c(SC)nnc(C(C)(C)C)c2=O)c(OC)c1 the results were HUVEC prolif 384 106, H69AR inhibit 111 and Lung fibro prol 97.
Screening O=C(Nc1ncnc2sc3c(c12)CCCCC3)c1ccc(F)cc1 returned HUVEC prolif 384 81, H69AR inhibit 40* and Lung fibro prol 74.
`COc1cc(NS(=O)(=O)c2ccc(NC(=O)C34CC5CC(CC(C5)C3)C4)cc2)ncn1` gave Jurkat tox 60K 2, HUVEC prolif 384 89, H69AR inhibit 90 and Lung fibro prol 106.
For COc1cc(C)c(Cl)cc1S(=O)(=O)n1cnc2ccccc21 the results were HUVEC prolif 384 87, H69AR inhibit 40* and Lung fibro prol 93.
For COC(=O)c1ccc(-n2nnnc2SCC(=O)Nc2cc(OC)ccc2OC)cc1 the results were Jurkat tox 60K -4, HUVEC prolif 384 95, H69AR inhibit 77 and Lung fibro prol 98.
CC1CC(C)CN(S(=O)(=O)c2ccc(C(=O)Nc3nnc(-c4cccs4)o3)cc2)C1 (centres undefined) was read as Jurkat tox 60K 44*, HUVEC prolif 384 4.2*, H69AR inhibit 45 and Lung fibro prol 72.
`c1cnn(-c2nc(N3CCOCC3)nc(N3CCOCC3)n2)c1` gave Jurkat tox 60K 11, HUVEC prolif 384 58, H69AR inhibit 77 and Lung fibro prol 49*.
`CC(C)N=c1scc(-c2ccco2)n1/N=C/c1ccc(O)c(O)c1` gave HUVEC prolif 384 47, H69AR inhibit 31* and Lung fibro prol 48*.
COc1ccc(-c2nn(C)c(=O)c3ccccc23)cc1NC(=O)Cn1nc(-c2ccccc2)c2ccccc2c1=O was read as HUVEC prolif 384 88, H69AR inhibit 99 and Lung fibro prol 101.
`CC(C)(C)C1CCc2c(sc(NC(=O)c3cccs3)c2C(N)=O)C1` (centres undefined) gave HUVEC prolif 384 88, H69AR inhibit 34* and Lung fibro prol 23*.
For COc1ccc(N2C(N)=C(C#N)C(c3cccnc3)C3=C2CC(C)(C)CC3=O)cc1 (centres undefined) the results were Jurkat tox 60K 1, HUVEC prolif 384 65, H69AR inhibit 18* and Lung fibro prol 80.
Screening CCN(c1cccc(C)c1)S(=O)(=O)c1cccc(C(=O)O)c1 returned HUVEC prolif 384 104, H69AR inhibit 114 and Lung fibro prol 95.
For Brc1ccccc1-c1nnc(COc2cccc3cccnc23)o1 the results were HUVEC prolif 384 108, H69AR inhibit 32* and Lung fibro prol 100.
`O=C(CN(Cc1ccccc1)C(=O)CSc1nnc(COc2ccccc2)o1)NC1CCCC1` gave HUVEC prolif 384 94, H69AR inhibit 73 and Lung fibro prol 97.
`O=C1C(=O)c2ccc(-c3ccccc3)cc2-c2ccccc21` gave HUVEC prolif 384 2.2*, H69AR inhibit 1.5* and Lung fibro prol 2.7*.
For Cc1oc(-c2ccccc2F)nc1CN1CCC(C(=O)NCCC2=CCCCC2)CC1 the results were Jurkat tox 60K 7, HUVEC prolif 384 20*, H69AR inhibit 81 and Lung fibro prol 90.
